# Bioassay records deposited in PubChem BioAssay by ICCB-Longwood Screening Facility, Harvard Medical School.
# The sample as a whole holds a higher share of hits than the screen did.
# LANA-nucl inh = inhibitors of KSHV LANA-nucleosome binding, primary screen, biochemical, fluorescence polarization, FITC-LANA1-23, chicken nucleosomes | FITC-LANA1-23 / chicken nucleosome fluorescence polarization; hits give low values | z-score (test concentration not listed) | actives 0.3% (n = 51,000);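 active = both repeat wells score below -2 in polarization z-score versus plate sample wells, excluding overly bright wells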
#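 test system = FITC-LANA peptide and chicken nucleosomes | amount = 240 nM purified chicken nucleosomes (480 nM peptide binding sites), final | reagent = 50 nM FITC-LANA1-23 probe | medium = TEN-BT buffer, pH 7.5 | doses = single compound addition by pin transfer, 100 nL per well | timing = 10–45 min, room temperature | detection = fluorescence polarization | repeats = duplicate plates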
# BasE inh = BasE siderophore enzyme inhibitors, primary screen, biochemical, Acinetobacter baumannii ATCC 17978, fluorescence polarization | purified BasE, fluorescence polarization binding displacement | AID 485350, 2010 | inhibition, % (concentration not given with the values) | actives 0.1% (n = 84,000); in the data active = inhibition above about 25%, passing the limit was not always enough;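 also: 0% = negative plate control signal and 100% = positive plate control signal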
# Numbers without * were called inactive; . = not tested or not shown; ! = repeats disagree.
SMILES,LANA-nucl inh,BasE inh
COc1ccc(CN(C(=O)Nc2ccccc2)C2CC2)cc1,.,-1
CC(C)c1c(Br)c(=O)oc2c3c4c(cc12)CCCN4CCC3,.,21
O=C(O)c1cc(-c2ccc(O)c(O)c2)nc2n[nH]c(-c3ccc(F)cc3)c12,-0.27,41*
COc1ccc(C(=O)c2ccccc2)c(O)c1,-0.27,0
C=CCn1c(=N)n(CC(O)C(C)(C)C)c2ccccc21 (centres undefined),-0.38,1
CCC(=O)N1N=C2CCCCC2C1(O)C(F)(F)F (centres undefined),0.2,4
CN(C)c1ccc2c(c1)S(=O)(=O)c1cc(N(C)C)ccc1C2=O,-4*,33
CCCCCCn1c(=O)[nH]c2nc3cc(N)c(C)cc3nc2c1=O,.,12
O=C(Nc1cccnc1)/C(N=Nc1cccnc1)=C(\O)c1ccccc1,.,32*
CCOc1cc2[nH]c(=O)n(CCCCC(=O)N3CCN(Cc4ccccc4)CC3)c(=O)c2cc1OCC,-1.1,0
COc1ncnc(Cl)c1N,0.22,-1
O=C1C(c2ccc(I)cc2)=C(O)c2ccccc21,.,4
CCCN(Cc1cccs1)C(=O)Nc1cccc(C)c1,-0.38,-1
CCCCn1cnc2cc(NCc3ccncc3)ccc21,-0.39,13
CCNc1cc(NCC)c2noc3c2c1C(=O)c1ccccc1-3,-0.064,3
O=C(CSC1=NNC(c2ccccn2)S1)Nc1cccc(Cl)c1 (centres undefined),-2.1*,2
CC(=O)n1cc(/C=N/NC(=O)c2cccc(O)c2)c2ccccc21,0.47,28*
O=C(CSc1ncccn1)N1CCc2ccccc2C1,0.45,1
C/[N+]([O-])=C\c1ccc(F)cc1,.,-3
N#CCCN(/N=C/c1ccccc1)C1=NS(=O)(=O)c2ccccc21,.,3
COc1cccc(N2CCN(C(=O)c3nn(C)c4c3COc3ccccc3-4)CC2)c1,-2.3*,3
Cn1c(-c2oc3nc(-c4ccccc4)cc(-c4ccco4)c3c2N)n[nH]c1=S,-2.3*,3
COc1cc(/C=N/N(C)C(=S)Nc2cccc(Cl)c2C)cc(OC)c1OC,.,1
Cc1cc(N/C=C(\C#N)C(=O)c2ccc(Cl)cc2)no1,0.5,0
Cc1ccccc1OCC1=NN2C(=N)/C(=C/c3ccc(N(C)C)cc3)C(=O)N=C2S1,-4.8*,11
SMILES,LANA-nucl inh,BasE inh
Cc1ccc2c(c1)c1c(n2C)C(C#N)CCC1 (centres undefined),-0.56,2
O=C(O)c1ccc(C2SCCCS2)cc1,.,1
CC(Sc1ncn[nH]1)C(=O)Nc1ccc(Cl)cc1 (centres undefined),-1.3,5
CC(C)(C)C(=O)Nc1ccccc1Cc1ccccc1,.,0
CCOC(=O)c1ccc(CNC(=O)CSc2nnc(-c3ccc(OC)cc3)o2)cc1,0.13,-3
NC(=O)C1CCN(C(=O)C2CCN(S(=O)(=O)c3ccc(-n4cnnn4)cc3)CC2)CC1,-0.54,1
CCN1CC=C2C(C1)C(c1ccc(Cl)s1)C(C#N)=C(N)C2(C#N)C#N (centres undefined),-5.9*,20
Oc1ccc(Cl)c2cccnc12,-0.12,-1
Cc1ccccc1NC(=O)NC(C)(C)CC(C)(C)C,-0.068,1
Cc1ccc(S(=O)(=O)NN2CCN(C)CC2)s1,-0.12,1
Cc1ccc(C)n1-c1cc(Cl)ccc1C(=O)O,-0.21,85*
CC1CCN(S(=O)(=O)N2CCCC(C(=O)Nc3ccccc3C(=O)c3ccccc3)C2)CC1 (centres undefined),-2.2*,0
O=C(Nc1cccc(-c2nn[nH]n2)c1)c1cccc(C(F)(F)F)c1,-0.21,0
Cc1nnc(SCC2=NN(c3nc4ccccc4s3)C(=O)C2)s1,-1.4,1
Cc1ccc(N2C(=O)NC(c3ccccc3)(C(F)(F)F)C2=O)nc1 (centres undefined),-2.3*,2
CC(C)=C1C(=O)Nc2ccc(S(=O)(=O)Nc3ccccc3)cc21,.,-3
Cn1nccc1C(N)c1ccccc1 (centres undefined),-0.53,26*
C[n+]1cccc2ccc(O)cc21,-6.7*,20
CCN1CCCC1CNCC(O)COCC1CCCO1 (centres undefined),.,2
N=C1C(c2nc3ccccc3c(=O)[nH]2)=C(O)CN1Cc1ccccc1,-1.2,0
O=C(c1ccc(O)cc1)c1ccc(O)cc1O,0.21,31*
COc1ccc(C2CC(=O)N3C(=C2C#N)SCC3(O)c2ccccc2)cc1 (centres undefined),2.2,-6
O=C(COCc1cc(-c2ccco2)on1)Nc1cc(C(F)(F)F)ccc1Cl,-0.61,-2
COc1ccc(C2C(C(N)=O)C(=O)NC(O)(c3ccccc3)C2C#N)cc1 (centres undefined),-2.3*,2
O=C(CSc1n[nH]c(Cc2ccccc2)n1)NC1CCCCC1,-2.4*,2
SMILES,LANA-nucl inh,BasE inh
CN(C)c1ccc(C2=CC=CC(=C3C=CC(=[N+](C)C)C=C3)O2)cc1,.,8
C=CCn1c(=O)[nH]c2nc3cc(NC(=O)CC)ccc3nc2c1=O,-1.5,19
CCN(C(=O)c1cccc(Cl)c1)C1CCCCC1,0.75,0
CC(=O)N/N=C/c1ccccc1,0.031,3
Cc1cc2nc3c(=O)n(C)c(=O)[nH]c3nc2cc1N=CN(C)C,-2.1*,37
O=C(CCN1C(=O)/C(=C\c2ccco2)SC1=S)NN1CCOCC1,2.3,-1
CCOc1ccccc1OCCC(=O)O,.,-2
Cc1cc(O)c(Cc2cc(Cl)c3cccnc3c2O)c(=O)o1,.,78*
